From ChEMBL document CHEMBL3792381, “Amine-free melanin-concentrating hormone receptor 1 antagonists: Novel 1-(1H-benzimidazol-6-yl)pyridin-2(1H)-one derivatives and design to avoid CYP3A4 time-dependent inhibition” (Bioorg Med Chem, 2016) come the findings set out here.

Series [1] addresses Melanin-concentrating hormone receptor 1 (Rattus norvegicus, UniProt P97639). In words: Displacement of [125I]-MCH(4-19) from rat MCHR1 expressed in CHO cell membranes after 1 hr by liquid scintillation counting. Put shortly:
(§1)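 Membranes from CHO cells stably expressing human or rat MCHR1, prepared by homogenization and 100,000×g centrifugation, in 20 mM Tris-HCl pH 7.5 with 5 mM EDTA and protease inhibitors. Incubated with test compound and [125I]-MCH(4–19) for 1 h at room temperature. Filtered on PEI-treated GF/C filters and counted by scintillation. Nonspecific binding defined with cold MCH(1–19). IC50 from duplicate experiment.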
(Displacement assays read how much labelled ligand stays bound in the presence of the test substance.)

Series [2] has as its target T1, Melanin-concentrating hormone receptor 1 (Homo sapiens, UniProt Q99705). In words: Displacement of [125I]-MCH(4 to 19) from human MCHR1 expressed in CHO cell membranes after 1 hr by liquid scintillation counting. Put shortly:
as §1

Series [3] deals with CYP3A4 (Homo sapiens, UniProt P08684). In words: Time dependent inhibition of CYP3A4 in human liver microsomes assessed as conversion of testosterone to 6beta-hydroxytestosterone by measuring remaining activity at 30 uM by UPLC analysis in presence of NADPH generating system. Format: ADME. To be noted: read-out: Activity. The method, boiled down:
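Single-point assay: test compound at 30 µM preincubated with human liver microsomes at 37 °C in phosphate buffer pH 7.4 with an NADPH-generating system. Residual CYP3A4 activity then measured as testosterone 6β-hydroxylation by UPLC. Percent remaining = activity with preincubation (% of DMSO control) over activity without preincubation; n = 2.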

The test system of series [4] is Rattus norvegicus. The series can be described thus: Anorectic effect in DIO-F344/Jcl rat assessed as cumulative food intake at 1 mg/kg, po dosed for 2 weeks and measured every 2 or 3 days relative to vehicle control. Format: functional. Put shortly: (§2)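 Male DIO-F344 rats (41 weeks old), on high-fat diet D12451 from 5 weeks of age, singly housed, given powder high-fat diet, habituated to oral dosing with tap water, grouped by day-0 food intake and body weight. Oral gavage once daily, suspended in 0.5% methylcellulose at 2 mL/kg, 1–3 h before dark onset, for 2 weeks (n = 5 or 6). Body weight taken before dosing, expressed as % of initial. Food intake every 2 or 3 days. Vehicle-treated and sibutramine-treated groups included.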

In series [5] the test system is Rattus norvegicus. The series can be described thus: Antiobesity activity in DIO-F344/Jcl rat assessed as reduction in body weight at 1 mg/kg, po dosed for 2 weeks and measured every 2 or 3 days relative to vehicle control. The class given is functional. Set-up: scale not given: the % may be the effect or the level left. The method, boiled down:
as §2

The target of series [6] is Cytochrome P450 3A4 (Homo sapiens, UniProt P08684). In words: Time dependent inhibition of CYP3A4 in human liver microsomes at 10 uM. Format: ADME. In general terms: Liver microsomes are a subcellular fraction often used to study metabolism.
The nature of series [7]: Tmax in Sprague-Dawley rat plasma at 1 mg/kg, po administered through cassette dosing by LC/MS/MS analysis. Format: ADME, organism-based. The method, boiled down: (§3)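 Male SD rats (eight weeks old), fed, cassette-dosed iv at 0.1 mg/kg or orally at 1 mg/kg as a suspension in 0.5% methylcellulose; n = 3. Plasma obtained by centrifugation of blood, deproteinized with acetonitrile, and measured by LC/MS/MS. AUC covers 0–8 h. Bioavailability, total clearance and Vss are derived from the iv and po data.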

Series [8] in a line: AUC( 0 to 8 hrs) Sprague-Dawley rat plasma at 1 mg/kg, po administered through cassette dosing by LC/MS/MS analysis. Format: ADME, organism-based. The arrangement: dose 1 mg/kg, time < 8 hr, route oral. Put shortly:
as §3

Series [9] relates to Rattus norvegicus. The series can be described thus: Anorectic effect in DIO-F344/Jcl rat assessed as inhibition of food intake at 10 mg/kg, po administered 2 hrs before onset of dark period for 2 days. The class given is functional. Set-up: scale not given: the % may be the effect or the level left. The method, boiled down: (§4)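 Male DIO-F344/Jcl rats, 45 weeks old, on high-fat diet from 5 weeks of age, singly housed on powdered high-fat diet and habituated to oral dosing with tap water. Grouped by day-0 food intake and body weight. Dosed orally once daily, suspended in 0.5% methylcellulose at 2 mL/kg, 2 h before dark onset, for 2 days; n = 6. Cumulative 2-day food intake is expressed relative to the vehicle group.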

Series [10] is described as follows: Cmax in Sprague-Dawley rat at 1 mg/kg, po administered through cassette dosing by LC/MS/MS analysis. Set-up: dose 1 mg/kg, route oral. The class given is ADME, organism-based. To be noted: in vivo. Put shortly: as §3
Series [11] in a line: Total clearance in Sprague-Dawley rat plasma at 0.1 mg/kg, iv administered through cassette dosing by LC/MS/MS analysis. Format: ADME, organism-based. Put shortly: as §3
Series [12] is described as follows: Solubility of compound at pH 6.8. The class given is physicochemical. The settings on record: buffer.
The nature of series [13]: Oral bioavailability in Sprague-Dawley rat plasma at 1 mg/kg administered through cassette dosing by LC/MS/MS analysis. Format: ADME, organism-based. The method, boiled down:
as §3

Series [14] relates to Rattus norvegicus. In words: Anorectic effect in DIO-F344/Jcl rat assessed as inhibition of food intake at 3 mg/kg, po administered 2 hrs before onset of dark period for 2 days. The class given is functional. Put shortly:
as §4

A short description of series [15]: Volume of distribution in steady state in Sprague-Dawley rat plasma at 0.1 mg/kg, iv administered through cassette dosing by LC/MS/MS analysis. Format: ADME, organism-based. The settings on record: read-out: Vdss. The method, boiled down:
as §3

The target of series [16] is T1, Melanin-concentrating hormone receptor 1. In words: Antagonist activity at human MCHR1 expressed in CHO cells assessed as change in MCH(4 to 19)-stimulated Ca2+ concentration by Ca2+ mobilization assay. Format: functional, cell-based. Put shortly: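 CHO dhfr− cells stably transfected with human MCHR1 (clone 4), seeded at 20000 cells/well and cultured about 24 h. Loaded with Fluo4 calcium dye for 30 min at 37 °C. Test compound in 10 mM HEPES pH 7.4 buffer with 0.1% BSA added, then MCH(4–19) at 2 nM final. Fluorescence read every 2 s; inhibition rate (%) taken relative to ligand-alone and DMSO-alone wells.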
(A change in cytosolic calcium serves as a functional read-out for many receptors and channels.)

The structures appear in SMILES notation. In brackets after ≈: the same amount, converted by molar mass. Activity calls are given as the source filed them. The calls are words filed in the database; no cut-off is given here.

T1 sequence (Q99705 whole entry): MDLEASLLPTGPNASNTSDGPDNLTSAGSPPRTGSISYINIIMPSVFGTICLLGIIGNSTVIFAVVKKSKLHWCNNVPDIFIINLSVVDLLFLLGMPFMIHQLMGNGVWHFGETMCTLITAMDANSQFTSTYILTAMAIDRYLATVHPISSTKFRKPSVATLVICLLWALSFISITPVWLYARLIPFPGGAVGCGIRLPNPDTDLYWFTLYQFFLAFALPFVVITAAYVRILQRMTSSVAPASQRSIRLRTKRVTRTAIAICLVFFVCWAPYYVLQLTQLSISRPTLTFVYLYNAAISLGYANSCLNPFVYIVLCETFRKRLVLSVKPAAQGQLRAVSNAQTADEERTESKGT
Chain of CYP3A4 (P08684 whole entry): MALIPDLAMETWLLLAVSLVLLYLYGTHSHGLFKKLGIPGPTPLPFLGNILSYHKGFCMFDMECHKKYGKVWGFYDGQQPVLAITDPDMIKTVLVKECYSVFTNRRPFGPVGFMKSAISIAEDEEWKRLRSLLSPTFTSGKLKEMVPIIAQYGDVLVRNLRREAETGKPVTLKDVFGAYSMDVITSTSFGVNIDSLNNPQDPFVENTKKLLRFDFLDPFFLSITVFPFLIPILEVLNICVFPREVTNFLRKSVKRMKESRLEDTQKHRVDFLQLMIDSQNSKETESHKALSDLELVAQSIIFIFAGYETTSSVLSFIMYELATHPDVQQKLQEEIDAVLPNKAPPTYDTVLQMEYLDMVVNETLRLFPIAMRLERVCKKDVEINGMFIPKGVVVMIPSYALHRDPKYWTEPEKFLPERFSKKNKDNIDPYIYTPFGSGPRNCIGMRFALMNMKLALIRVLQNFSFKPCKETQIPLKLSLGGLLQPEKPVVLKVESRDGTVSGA
Chain of Melanin-concentrating hormone receptor 1 (Rattus norvegicus, UniProt P97639) (P97639 whole entry): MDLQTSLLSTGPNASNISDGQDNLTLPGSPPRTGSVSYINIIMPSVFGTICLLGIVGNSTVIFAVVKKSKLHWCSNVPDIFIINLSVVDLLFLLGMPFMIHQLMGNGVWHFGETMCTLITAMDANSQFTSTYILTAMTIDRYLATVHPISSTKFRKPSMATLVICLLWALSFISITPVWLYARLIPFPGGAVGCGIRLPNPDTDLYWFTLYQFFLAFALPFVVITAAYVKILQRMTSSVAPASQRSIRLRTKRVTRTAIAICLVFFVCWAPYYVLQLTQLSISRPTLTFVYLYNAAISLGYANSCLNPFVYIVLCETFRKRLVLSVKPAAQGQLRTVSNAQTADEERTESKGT
Chain of Cytochrome P450 3A4 (P08684 whole entry): as the sequence (P08684 whole entry) above

In the case of `Cn1c(C2CC2)nc2ccc(-n3ccc(OCc4ccc(F)cc4)cc3=O)cc21`, the figures for the IC50 in series [1] and in series [2] were 28 nM and 40 nM, respectively.

In the case of `Cc1c(C2CC2)nc2ncc(-n3ccc(OCc4ccc(Cl)cc4)cc3=O)cn12`, in series [2], the concentration for half-maximal inhibition (IC50) was over 1000 nM.

With `Cn1c(C2CC2)nc2ccc(-n3ccc(OCc4ccc(Cl)cn4)cc3=O)cc21`, the concentration for half-maximal inhibition (IC50) in series [1] is 47 nM; in series [2], 73 nM.

`Cn1c(C2CCCC2)nc2ccc(-n3ccc(OCc4ccc(F)cc4)cc3=O)cc21`: the IC50 in series [1] came to 460 nM; in series [2], 600 nM.

For `Cn1c(C2CC2)nc2ccc(-n3ccc(OCc4cc(C(F)(F)F)cs4)cc3=O)cc21`, the half-inhibitory concentration (IC50) came out at 17 nM in [1] and 34 nM in [2]. Further, the activity at 30 µM in series [3] was found to be 87%.

Turning to `Cn1c(C2CC2)nc2ccc(-n3ccc(OCc4ccccc4Cl)cc3=O)cc21`, the IC50 in [1] was 140 nM; in series [2] it was 160 nM.

With `Cn1c(CC2CC2)nc2ccc(-n3ccc(OCc4ccc(F)cc4)cc3=O)cc21`, the half-maximal inhibitory concentration (IC50) amounted to 140 nM in series [1] and 90 nM in series [2].

In the case of `CC(C)CC(N(C)C)C1(c2ccc(Cl)cc2)CCC1` (stereo not drawn) [SIBUTRAMINE], the Activity was 18.7% in series [4] and 3.1% in series [5].

With `Cc1c(C2CC2)nc2ccc(-n3ccc(OCc4ccc(Cl)cc4)cc3=O)nn12`, in series [2], the IC50 was found to be 380 nM.

Regarding `Cn1c(C2CC2)nc2ccc(-n3ccc(OCc4cccc(Cl)c4)cc3=O)cc21`, the half-inhibitory concentration (IC50) stood at 72 nM in [1] and 100 nM in series [2].

Turning to `Cn1c(C2CC2)nc2ccc(-n3ccc(OCc4cc(Cl)cs4)cc3=O)cc21`, the IC50 came out at 18 nM in [1] and 17 nM in [2]. For the same molecule, the activity at 30 µM in series [3] was 25%.

As to `CCn1c(C2CC2)nc2ccc(-n3ccc(OCc4ccc(Cl)cc4)cc3=O)cc21`, the IC50 in [1] is 34 nM; in series [2], 37 nM.

Consider `Cn1c(C2CC2)nc2ccc(-n3ccc(OCc4ncc(Cl)cn4)cc3=O)cc21`, for which the IC50 in [1] was 900 nM; in [2], over 1000 nM.

Turning to `Cn1c(C2CC2)nc2ccc(-n3ccc(OCc4ccc(Cl)cc4)cc3=O)cc21`, the IC50 in series [1] came out at 21 nM; in series [2] it was 35 nM.

Take `Cn1c(C2CC2)nc2ccc(-n3ccc(OCc4ccccc4)cc3=O)cc21`: the IC50 in series [1] stood at 43 nM; in series [2], 45 nM.

Take `CCc1nc2ccc(-n3ccc(OCc4ccc(F)cc4)cc3=O)cc2n1C`: the IC50 in series [1] was 38 nM; in [2] it was 48 nM.

On to `Cc1c(C2CC2)nc2ccc(-n3ccc(OCc4ccc(Cl)cc4)cc3=O)cn12`, for which the “inhibition (INH)” value in series [6] is given as “Active”.

For `Cn1c(C2CC2)nc2ccc(-n3ccc(OCc4csc(C(F)(F)F)c4)cc3=O)cc21`, the half-inhibitory concentration (IC50) turned out to be 29 nM in [1] and 41 nM in series [2]. In series [3], the activity at 30 µM amounted to 96%.

`Cc1nc2ccc(-n3ccc(OCc4ccc(F)cc4)cc3=O)cc2n1C`: the 50% inhibitory concentration (IC50) in series [1] turned out to be 65 nM; in [2] it was 77 nM.

On to `CCCc1nc2ccc(-n3ccc(OCc4ccc(F)cc4)cc3=O)cc2n1C`, for which the IC50 in series [1] turned out to be 39 nM; in [2] it was 34 nM.

Turning to `CCCn1c(C2CC2)nc2ccc(-n3ccc(OCc4ccc(Cl)cc4)cc3=O)cc21`, the figures for the 50% inhibitory concentration (IC50) in series [1] and in series [2] were 110 nM and 85 nM, respectively.

For `Cn1c(C2CC2)nc2ccc(-n3ccc(OCc4cccs4)cc3=O)cc21`, the IC50 amounted to 120 nM in series [1] and 76 nM in series [2].

For the molecule `Cn1c(C2CC2)nc2ccc(-n3ccc(OCc4ccc(C(F)(F)F)s4)cc3=O)cc21`, the IC50 in series [1] was found to be 13 nM; in series [2] it was 16 nM; in [16], 18 nM. The time to peak (Tmax) in series [7] stood at 2.7 h. In series [8], this molecule yielded an area under the curve AUC(0-t) at 8 h of 2020 ng·h/mL. The Activity in [9] was found to be 20.3%. In series [10], this molecule returned a Cmax of 298 ng/mL. This molecule also showed a clearance in series [11] of 4.75 mL/min/kg. Besides, the solubility in series [12] came out at 0.25 µg/mL (≈ 0.561 µM). The bioavailability in [13] was determined as 57%. Also, in series [14], the Activity result is “Active”. Also, the Vd in [15] came out at 0.979 L/kg. Also, the activity at 30 µM in series [3] is 97%.

As for `Cn1c(C2CC2)nc2ccc(-n3ccc(OCc4ccsc4)cc3=O)cc21`, the IC50 amounted to 29 nM in series [1] and 28 nM in series [2]. Further, the activity at 30 µM in series [3] worked out at 74%.

In the case of `Cn1c(CC(C)(C)C)nc2ccc(-n3ccc(OCc4ccc(F)cc4)cc3=O)cc21`, the concentration for half-maximal inhibition (IC50) in series [1] and in series [2] was over 1000 nM throughout.

For `Cn1c(C2CC2)nc2ccc(-n3ccc(OCc4csc(Cl)c4)cc3=O)cc21`, the values for the IC50 in [1] and in series [2] were 9.3 nM and 14 nM, respectively. In addition, the activity at 30 µM in series [3] was 44%.

`Cc1c(C2CC2)nc2cnc(-n3ccc(OCc4ccc(Cl)cc4)cc3=O)cn12`: in series [2], the IC50 stood at 44 nM.

For `Cn1c(C2CCC2)nc2ccc(-n3ccc(OCc4ccc(F)cc4)cc3=O)cc21`, the IC50 in [1] came to 210 nM; in series [2] it was 240 nM.

As a reminder, the IC50 is the concentration at which inhibition is half-maximal. The Tmax is the time from dosing to the highest level. What is called AUC(0-t) is exposure summed from dosing to a finite time, without extrapolation to infinity. Usually Cmax stands for the peak of the concentration-time curve. As usually defined, the clearance is the volume of plasma or blood freed of the substance per unit of time. For orientation: solubility means the concentration that dissolves in the medium under given conditions. Broadly, the bioavailability is the share of a dose that reaches the circulation, judged against a reference dose that is usually intravenous.
